Experimental data pooled from the literature.
Lines come from different studies, so protocols differ.
Matrix: Caco-2

SMILES | setting | Papp A→B [×10⁻⁶ cm/s]
O=c1c2cc(Cl)ccc2[nH]c(=S)n1Cc1ccc(-c2nnn[nH]2)nc1 | 10 µM, 90 min, pH 7.4 | < 0.51
CCOCC(=O)N1CCC[C@H](C(=O)NCc2nc(-c3ccc(C)nc3)cs2)C1 | pH 7.4 | 15
O=C(O)[C@H]1O[C@@H](Oc2cc3oc(-c4ccccc4)cc(=O)c3c(O)c2O)[C@H](O)[C@@H](O)[C@@H]1O | 100 µg/mL, 2 h | 10.8
COc1ccccc1OCCNCC(O)COc1cccc2[nH]c3ccccc3c12 (stereo not shown) | 5 µM, 2 h | 4.98
C[C@@H]1O[C@@H](OC[C@H]2O[C@@H](Oc3c(-c4ccc(O)c(O)c4)oc4cc(O)cc(O)c4c3=O)[C@H](O)[C@@H](O)[C@@H]2O)[C@H](O)[C@H](O)[C@H]1O | 200 µg/mL | 0.293
C[C@H]1O[C@@H](O[C@H]2[C@@H](O)C[C@H](O[C@H]3[C@@H](O)C[C@H](O[C@H]4CC[C@@]5(C)[C@H](CC[C@@H]6[C@@H]5C[C@@H](O)[C@]5(C)[C@@H](C7=CC(=O)OC7)CC[C@]65O)C4)O[C@@H]3C)O[C@@H]2C)C[C@H](O)[C@@H]1O | 10 µM, 2 h | 0.48
O=c1c2cc(Cl)ccc2[nH]c(=S)n1Cc1cccnc1 | 10 µM, 90 min, pH 7.4 | 17.7
N#Cc1ccc(C[C@H](Nc2c(Nc3ccc(Br)cc3)c(=O)c2=O)C(=O)N2CCc3ccccc32)cc1 | 100 µM, 2 h | 2
Cc1ccc2[nH]c(=S)n(Cc3cccnc3)c(=O)c2c1 | 10 µM, 90 min, pH 7.4 | 35.4
CC(C)(N)COCC(=O)N1CCC[C@H](C(=O)NCc2nc(-c3ccc(C(F)(F)F)cc3)cs2)C1 | pH 7.4 | 0.18
CCOC(=O)[C@H](CCc1ccccc1)N[C@@H](C)C(=O)N1CCC[C@H]1C(=O)O | 5 µM, 2 h | 0.13
O=C(NCc1nc(-c2ccc(C(F)(F)F)cc2)cs1)[C@H]1CCCN(C(=O)COCCN2CCCCC2)C1 | pH 7.4 | 3.9
COc1ccc(-c2coc3cc(O)cc(O)c3c2=O)cc1 | 100 µg/mL, 2 h | 20.4
CCOCC(=O)N1CCC[C@H](C(=O)NCc2nc(-c3ccc(C#N)nc3)cs2)C1 | pH 7.4 | 13
COc1ccc(-c2coc3cc(O)ccc3c2=O)cc1 | 100 µg/mL, 2 h | 4.66
CCN1CCCC1CNC(=O)c1cc(S(N)(=O)=O)ccc1OC (stereo not shown) | 5 µM, 2 h | 0.16
C=CC(=O)NC1CCN(c2ncc3ncnc(Nc4ccc(Oc5ccc6c(c5)ncn6C)c(C)c4)c3n2)CC1 | – | ~6.8
N[C@@H](COCC(=O)N1CCC[C@H](C(=O)NCc2nc(-c3ccc(C(F)(F)F)cc3)cs2)C1)c1ccccc1 | pH 7.4 | 8.5
COc1ccc(CCC(=O)c2c(O)cc(O[C@@H]3O[C@H](CO)[C@@H](O)[C@H](O)[C@H]3O[C@@H]3O[C@@H](C)[C@H](O)[C@@H](O)[C@H]3O)cc2O)cc1O | 100 µg/mL, 2 h | 17

SMILES | setting | Papp A→B [×10⁻⁶ cm/s]
Cc1ncc(Cl)cc1NCc1ccc(C(=O)N[C@@H](CC2CCCC2)C(=O)NC2CC2)s1 | 5 µM, 2 h, pH 7.4 | 0.22
CCCCCOC(=O)Nc1nc(=O)n([C@@H]2O[C@H](C)[C@@H](O)[C@H]2O)cc1F | 4 h | 3.24
N#Cc1ccc(C[C@H](Nc2nnc(-c3ccc(F)cc3)o2)C(=O)N2CCc3ccccc32)cc1 | 100 µM, 2 h | 62.9
Cc1ccc(N(c2ccc(NC(=O)CN(C)c3ccccc3N3CCCC3=O)cc2)C(C)C)cc1 | – | 1.09
Oc1cc(O)c2c(c1)O[C@H](c1ccc(O)c(O)c1)[C@H](O)C2 | 100 µg/mL, 2 h | 1.26
Nc1nc2c(ncn2COCCO)c(=O)[nH]1 | 5 µM, 2 h | 0.18
COc1ccc(-c2cc(=O)c3c(O)cc(O[C@@H]4O[C@H](CO[C@@H]5O[C@@H](C)[C@H](O)[C@@H](O)[C@H]5O)[C@@H](O)[C@H](O)[C@H]4O)cc3o2)cc1O | 100 µg/mL, 2 h | 45.2
CCCCCCOC(=O)NC(=N)c1ccc(NCc2nc3cc(C(=O)N(CCC(=O)OCC)c4ccccn4)ccc3n2C)cc1 | 5 µM, 2 h | 0.0021
COc1cc(NC(=O)Cn2cc(Cl)c3cc(F)c(-c4cnn(C)c4)cc32)cc(OC)c1OC | – | 0.08
O=c1cc(-c2ccccc2)oc2cc(O)c(O)c(O)c12 | 100 µg/mL, 2 h | 9.23
O=c1c(O[C@@H]2O[C@H](CO)[C@H](O)[C@H](O)[C@H]2O)c(-c2ccc(O)c(O)c2)oc2cc(O)cc(O)c12 | 200 µg/mL | 0.349
O=C(N[C@@H](c1ccccc1)[C@H]1CCCN1)C1=CN(c2ncnc3[nH]ccc23)CCS1 | 10 µM, pH 6.5 | < 0.3
CN/C(=N/CCSCc1nc[nH]c1C)NC#N | 5 µM, 2 h | 0.55
N#Cc1ccc(C[C@H](Nc2ncc(-c3ccc(F)cc3)o2)C(=O)N2CCc3ccccc32)cc1 | 100 µM, 2 h | 10.6
O=c1cc(-c2ccc(O)cc2)oc2c([C@@H]3O[C@H](CO)[C@@H](O)[C@H](O)[C@H]3O)c(O)cc(O)c12 | 100 µg/mL | 0.316
COCC(=O)OCc1cc2[nH]c(=S)n(Cc3cccnc3)c(=O)c2cc1Cl | 10 µM, 90 min, pH 7.4 | 0.2
O=c1c(-c2ccc(O)cc2)coc2c([C@@H]3O[C@H](CO)[C@@H](O)[C@H](O)[C@H]3O)c(O)ccc12 | 100 µg/mL, 2 h | 45.7
O=C(NCc1nc(-c2ccc(C(F)(F)F)cc2)cs1)[C@H]1CCCN(C(=O)CO[C@H]2CCCNC2)C1 | pH 7.4 | 0.15
